# Shown are actives, neighbours in structure and some others; about 1.8% of the full set was active somewhere.
# M4 PAM – potentiates acetylcholine response at human M4 receptor; CHO-K1 hM4/Gqi5, Fluo-8 calcium fluorescence, ACh EC20; 0% = ACh EC20, 100% = maximal ACh; activation, % at 3 µM; 0.4% of 360,000 active;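 active = activation above its plate's cutoff, the mean activation of sample wells plus 3 SD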
# Target sequence (P08173 whole entry, looked up): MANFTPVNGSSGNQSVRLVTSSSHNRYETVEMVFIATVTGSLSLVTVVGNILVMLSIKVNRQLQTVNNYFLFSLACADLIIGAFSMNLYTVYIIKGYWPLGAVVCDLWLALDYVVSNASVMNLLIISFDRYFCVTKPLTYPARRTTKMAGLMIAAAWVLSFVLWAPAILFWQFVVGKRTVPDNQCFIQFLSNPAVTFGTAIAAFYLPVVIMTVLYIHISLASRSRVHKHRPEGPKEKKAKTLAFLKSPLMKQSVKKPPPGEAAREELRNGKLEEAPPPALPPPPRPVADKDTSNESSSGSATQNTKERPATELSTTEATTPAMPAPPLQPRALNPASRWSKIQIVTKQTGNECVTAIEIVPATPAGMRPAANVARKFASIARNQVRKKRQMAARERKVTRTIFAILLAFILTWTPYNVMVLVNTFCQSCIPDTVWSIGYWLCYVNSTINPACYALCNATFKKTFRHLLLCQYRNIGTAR
# M5 antag – CHRM5 antagonism in calcium assay. inhibition, % at 3 µM. AID 624040. 0.59% of 360,000 active. CHO-hM5 cells, Fluo-8 calcium fluorescence, ACh EC80. P08912;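 active = inhibition above a per-plate cutoff, the mean of that plate's test compounds plus 3 SD, cut at about 27% in these data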;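 also: 0% = acetylcholine EC80 with DMSO and 100% = DMSO without agonist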
# CHRM4 agonist – CHRM4 agonism in calcium assay; activation, % at 3 µM; P08173; CHO-K1 hM4/Gqi5, Fluo-8 calcium fluorescence; vehicle 0%, full acetylcholine response 100%; 0.14% of 360,000 active; AID 624127;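 active = activation above the run mean over all test wells plus 3 SD, cut at about 32% in these data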;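 also: peak over basal fluorescence ratio per well then scaled between controls; 0% = DMSO wells and 100% = acetylcholine at EC100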
# M4 antag – blocks acetylcholine activation of human M4 receptor | P08173 | CHO-hM4 cells, ACh EC80, Fluo-8 calcium fluorescence | inhibition, % at 3 µM | 0.73% of 360,000 active | AID 624125;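 active = inhibition above its plate's cutoff, the mean inhibition of sample wells plus 3 SD, cut at about 27% in these data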;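 also: 0% = acetylcholine EC80 with DMSO and 100% = DMSO without agonist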
# M5 PAM – potentiates acetylcholine response at human M5 receptor; P08912; CHO-K1 hM5, Fluo-8 calcium, ACh EC20 PAM; 0% = ACh EC20, 100% = ACh EC100; activation, % at 3 µM; 0.3% of 360,000 active; AID 624038;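 active = activation above the run cutoff, the mean activation of all test compounds plus 3 SD, cut at about 18% in these data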
#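 Assay system: CHO-K1 hM5 cells. Also added: acetylcholine at EC20 concentration, added after compound. Dosing: 3 µM, single dose. Times: compound preincubation 140 s before EC20 acetylcholine addition. Signal: Fluo-8 calcium fluorescence. Measure: % activation relative to EC20 and EC100 ACh responses. Repeats: singlicate, one well per test compound.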
# CHRM5 agonist – agonists of human muscarinic M5 receptor (CHRM5); P08912; CHO-K1 hM5 cells, Fluo-8 calcium fluorescence; 0% DMSO wells, 100% maximal acetylcholine response; activation, % at 3 µM; 0.19% of 360,000 active; AID 624037;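 active = activation above the run's mean over test compounds plus 3 SD, cut at about 23% in these data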;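 also: signal is peak over basal fluorescence ratio across the kinetic read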
# * = called active by the depositor; + = active, no number; ! = a repeat was not active.
SMILES,M4 PAM,M5 antag,CHRM4 agonist,M4 antag,M5 PAM,CHRM5 agonist
CCOC(=O)c1c(C)[nH]c(C)c1C(=O)CSc1ncccn1,6,-1,1,-13,25*,0
O=[N+]([O-])c1ccc(Nc2ccccc2)c2nonc12,-11,-1,21,-8,-8,7
CC(=O)C[C@@H](O)CC(=O)[C@H]1OC(=O)CC/C=C\Cc2ccccc21,4,18,1,5,-9,0
CNc1sc(C(=O)c2ccccc2F)c(N)c1-c1nc2ccccc2s1,22,4,3,34*,7,2
COc1ccc(C(=O)N/C(=C\c2cn(C)c3ccccc23)C(=O)NCCCN2CCOCC2)cc1OC,4,11,0,-8,-3,-5
COc1ccccc1-n1c(=O)c(C#N)c(-c2ccc([N+](=O)[O-])cc2)c2cc(C(=O)c3ccccc3O)cnc21,4,4,1,4,4,-1
O=C(c1ccc([N+](=O)[O-])cc1)N(Cc1ccc(Cl)cc1Cl)N1C(=O)CCCC1=O,0,-1,1,67*,2,-1
O=c1c2c(nc3nc(NCc4ccc(Cl)cc4)[nH]n13)CCC2,-9,-4,0,5,-6,-2
O=C(CCCc1nc2ccccc2s1)NNC(=O)CCN1CCN(Cc2ccccc2)CC1,-10,3,1,-2,1,-5
N=C1C(c2ccccc2)=C(O)CN1CCO,17*,-10,4,-8,7,2
CC(=O)Nc1ccc2c(c1)OCCOCCOc1cc(NC(C)=O)ccc1OCCO2,13,-8,5,27*,12,4
Cc1ccccc1C(=O)N1CCC(C(=O)OCC(=O)Nc2cccc([N+](=O)[O-])c2C)CC1,9,3,7,-16,-4,4
CCOC(=O)c1ccc(NC(=O)CSc2nc3ncccc3[nH]2)cc1,4,7,5,-16,-8,4
O=C1N[C@@H](c2ccccc2)COC(=O)[C@@H](Cc2ccc(F)cc2)C/C=C\C[C@@H]1CC(=O)N(CCO)Cc1ccccc1,-13,10,56*,17,-31,15
Fc1ccc([C@@H]2CCNC[C@H]2COc2ccc3c(c2)OCO3)cc1,-17,30*!,15,34*!,-19,7
CC(=O)OCc1c(C(F)(F)F)nn(C)c1Oc1cccc(C(F)(F)F)c1,8,-3,-1,6,3,-1
C#CC(=O)CC1(CN(Cc2ccccc2)C(=O)OC(C)(C)C)CCCCC1,-17,16,0,32*,-3,-7
CN1CCC(OC2c3ccccc3CCc3ccccc32)CC1,-12,99*,3,99*,-20,-2
COc1ccc(/C=N/NC(=O)c2ccc3ccccc3c2)cc1OS(=O)(=O)c1ccc(NC(C)=O)cc1,-17,13,16,28*,-17,1
Cc1noc(C)c1S(=O)(=O)N1CCCCC1c1cc(C(=O)Nc2cccc3c2CCCC3)no1 (configuration not stated),-9,1,-1,-12,-8,-2
CC1CCCCC1NC1=NCCS1 (configuration not stated),-1,2,0,2,2,-8
COc1ccc(NC(=O)C(c2ccnc3ccccc23)n2c(=O)c(-c3ccccc3)nc3ccccc32)cc1 (configuration not stated),-3,5,1,3,0,6
O=C(CSc1nc2ccc(NC(=O)CSc3nnnn3Cc3ccccc3)cc2s1)Nc1ccccc1,-3,3,2,10,-6,2
Cc1ccc2c(CC(=O)NC3CCS(=O)(=O)C3)coc2c1C (configuration not stated),18*,9,2,13,1,-1
COc1ccc(CN2C(=O)c3ccccc3C2c2nnnn2-c2c(C)cccc2C)cc1OC (configuration not stated),13,-11,3,-13,2,2
SMILES,M4 PAM,M5 antag,CHRM4 agonist,M4 antag,M5 PAM,CHRM5 agonist
Nc1cc(=O)[nH]c(SCC(=O)N2N=C(c3ccc4ccccc4c3)CC2c2ccccc2)n1 (configuration not stated),-10,6,1,36*,-5,-4
O=C(Nc1ccccc1)Nc1ccccc1NS(=O)(=O)c1cccs1,-6,3,13,-17,-15,8
COc1ccc(NC(=O)COC(=O)c2ccc(OCc3c(C)noc3C)cc2)cc1OC,-18,26,7,5,-17,3
CCC[C@@H](CN1CCC[C@H]1CN1C(N)=NC[C@@H]1Cc1ccccc1)N1C[C@@H]([C@H](C)CC)N(CCCC2CCCC2)C1=N,-16,13,8,41*,-40,-11
COc1ccc(OC)c(/C=N/NC(=O)C(=O)N2CCCC2)c1,22*,6,-1,-16,2,2
COC(=O)c1ccccc1-c1c2ccc(=N)cc-2oc2cc(N)ccc12,-20,101*,+,101*,-46,+
CNC(=O)c1cc(Oc2ccc(NC(=O)Nc3ccc(Cl)c(C(F)(F)F)c3)cc2)ccn1,-15,30*,21,32*,-31,3
N#Cc1ccc(OCC(=O)N/N=C2\CCc3ccccc32)cc1,-4,-5,1,3,18*,-3
Cc1ccccc1CN1CCN(CC2CC3C=CC2C3)CC1 (configuration not stated),-21,6,2,44*,-16,-6
Cc1cccc(NC(=O)CSc2nc(=O)n(CCCN3CCOCC3)c3c2CCCC3)c1,-4,-2,2,3,1,-1
COc1cc(/C=C2/SC(=S)NC2=O)ccc1OS(=O)(=O)c1ccc(C)cc1,-13,36*,10,11,-17,5
O=C(Nc1ccc(F)c(Cl)c1)Nc1csc2ccccc12,-11,34*,20,18,-26,7
COc1cc(NC(=O)COc2ccc(-n3ccnc3)cc2)cc(OC)c1,-9,11,7,7,-10,3
c1ccc(C2[C@H]3CN(CC4CCCCC4)[C@H](c4ccccc4)C34CC2(c2ccccc2)C4)cc1 (some centres not stated),-5,-6,2,7,5,-3
Cc1ccc(/C(CSc2nccn2-c2ncc(C(F)(F)F)cc2Cl)=N\O)cc1,-2,0,5,8,-5,2
CN(C)c1ccc(/C=C(/C#N)C(=O)NCc2ccccc2)o1,-7,15,9,3,-16,25*
COc1ccc(C(=O)NC(=S)NNC(=O)c2ccccc2C)cc1,-51,28*,123*,12,-27,59*
Cc1ccccc1N1CCN(S(=O)(=O)c2nnc(NC(=O)c3ccco3)s2)CC1,1,10,2,-12,-4,-3
O=C(NCc1ccccn1)/C(=C/c1ccco1)NC(=O)c1ccccc1,21*,-4,5,-14,0,0

# High-throughput results from PubChem BioAssay.
